Measured values published in ChEMBL document CHEMBL1649443, “Novel S-adenosylmethionine decarboxylase inhibitors for the treatment of human African trypanosomiasis” (Antimicrob Agents Chemother, 2009).
pIC50: −log10 of the molar value. Calls of active or inactive are those of the source.

Tests used:
[1] = system: Trypanosoma brucei rhodesiense; assay: Antiparasitic activity against Trypanosoma brucei rhodesiense STIB 900 clone after 72 hrs by Alamar blue assay; assay type: functional, organism-based; conditions: STIB 900, 72 h
[2] = Metabolic stability in rat liver microsomes assessed as intrinsic clearance up to 45 mins by LC/MS/MS analysis; assay type: ADME, Microsome
[3] = Metabolic stability in human liver microsomes assessed as intrinsic clearance up to 45 mins by LC/MS/MS analysis; assay type: ADME, Microsome
[4] = Metabolic stability in rat hepatocytes assessed as intrinsic clearance up to 45 mins by LC/MS/MS analysis; assay type: ADME, cell-based, Liver, Hepatocyte
[5] = Metabolic stability in human hepatocytes assessed as intrinsic clearance up to 45 mins by LC/MS/MS analysis; assay type: ADME, cell-based, Liver, Hepatocyte
CYP3A4 = CYP3A4 (Homo sapiens, UniProt P08684); assay: Inhibition of human cytochrome P450 3A4; conditions: human
Chain of CYP3A4 (P08684 whole entry): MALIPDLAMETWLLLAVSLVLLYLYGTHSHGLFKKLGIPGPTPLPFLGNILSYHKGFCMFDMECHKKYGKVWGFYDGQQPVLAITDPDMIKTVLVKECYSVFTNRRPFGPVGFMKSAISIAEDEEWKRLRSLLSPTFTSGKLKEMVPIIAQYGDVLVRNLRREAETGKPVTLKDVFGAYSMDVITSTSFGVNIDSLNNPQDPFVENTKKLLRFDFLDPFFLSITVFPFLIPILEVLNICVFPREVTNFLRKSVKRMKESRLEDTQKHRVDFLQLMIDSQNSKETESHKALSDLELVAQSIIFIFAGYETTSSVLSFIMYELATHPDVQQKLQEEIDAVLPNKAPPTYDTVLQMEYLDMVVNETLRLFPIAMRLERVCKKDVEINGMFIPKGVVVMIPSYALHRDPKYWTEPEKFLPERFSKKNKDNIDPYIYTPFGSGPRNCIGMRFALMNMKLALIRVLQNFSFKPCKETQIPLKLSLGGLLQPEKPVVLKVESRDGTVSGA

CYP2D6 = CYP2D6 (Homo sapiens, UniProt P10635); assay: Inhibition of human cytochrome P450 2D6; conditions: human
Chain of CYP2D6 (P10635 whole entry): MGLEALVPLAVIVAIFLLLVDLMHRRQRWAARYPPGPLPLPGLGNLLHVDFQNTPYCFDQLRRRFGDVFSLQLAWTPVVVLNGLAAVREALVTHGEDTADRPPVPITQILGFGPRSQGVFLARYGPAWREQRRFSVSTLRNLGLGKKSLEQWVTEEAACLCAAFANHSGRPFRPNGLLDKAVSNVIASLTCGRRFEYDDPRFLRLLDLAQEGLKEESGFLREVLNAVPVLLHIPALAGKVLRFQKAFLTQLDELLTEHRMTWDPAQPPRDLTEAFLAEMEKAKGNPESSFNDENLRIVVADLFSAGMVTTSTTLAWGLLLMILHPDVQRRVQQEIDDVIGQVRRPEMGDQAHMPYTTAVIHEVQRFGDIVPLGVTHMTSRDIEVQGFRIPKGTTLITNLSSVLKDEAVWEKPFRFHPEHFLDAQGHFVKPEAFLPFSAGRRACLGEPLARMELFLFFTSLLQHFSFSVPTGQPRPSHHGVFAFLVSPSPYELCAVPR

CYP2C9 = CYP2C9 (Homo sapiens, UniProt P11712); assay: Inhibition of human cytochrome P450 2C9; conditions: human
Chain of CYP2C9 (P11712 whole entry): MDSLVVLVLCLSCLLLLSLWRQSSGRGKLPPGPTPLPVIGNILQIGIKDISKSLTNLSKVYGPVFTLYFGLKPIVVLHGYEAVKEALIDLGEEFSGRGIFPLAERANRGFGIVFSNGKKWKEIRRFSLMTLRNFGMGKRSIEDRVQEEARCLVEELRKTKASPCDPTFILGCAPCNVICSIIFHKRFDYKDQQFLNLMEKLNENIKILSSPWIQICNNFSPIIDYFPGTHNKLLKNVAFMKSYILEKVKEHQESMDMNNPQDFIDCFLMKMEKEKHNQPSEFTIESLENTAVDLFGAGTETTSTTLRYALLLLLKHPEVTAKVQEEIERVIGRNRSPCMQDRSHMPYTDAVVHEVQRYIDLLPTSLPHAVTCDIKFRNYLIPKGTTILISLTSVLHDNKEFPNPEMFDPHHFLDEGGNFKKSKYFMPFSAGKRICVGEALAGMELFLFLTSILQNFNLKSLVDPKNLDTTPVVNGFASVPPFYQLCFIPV

CYP2C19 = CYP2C19 (Homo sapiens, UniProt P33261); assay: Inhibition of human cytochrome P450 2C19; conditions: human
Chain of CYP2C19 (P33261 whole entry): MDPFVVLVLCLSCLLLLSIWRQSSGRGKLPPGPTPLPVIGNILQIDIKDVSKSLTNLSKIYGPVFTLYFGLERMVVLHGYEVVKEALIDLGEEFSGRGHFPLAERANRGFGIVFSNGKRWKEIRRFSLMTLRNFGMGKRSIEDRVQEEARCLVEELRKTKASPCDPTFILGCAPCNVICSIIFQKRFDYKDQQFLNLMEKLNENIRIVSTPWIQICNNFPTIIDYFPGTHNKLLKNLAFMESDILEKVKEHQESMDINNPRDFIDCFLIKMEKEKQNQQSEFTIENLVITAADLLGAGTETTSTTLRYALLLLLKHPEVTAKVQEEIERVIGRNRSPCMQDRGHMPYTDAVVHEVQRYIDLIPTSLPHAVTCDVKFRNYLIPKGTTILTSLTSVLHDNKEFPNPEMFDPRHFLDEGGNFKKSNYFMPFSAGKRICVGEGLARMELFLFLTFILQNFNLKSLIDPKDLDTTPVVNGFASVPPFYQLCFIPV

CYP1A2 = molecular target: T1, CYP1A2 (Homo sapiens, UniProt P05177); assay: Inhibition of human cytochrome P450 1A2; conditions: human
T1 sequence (P05177 whole entry): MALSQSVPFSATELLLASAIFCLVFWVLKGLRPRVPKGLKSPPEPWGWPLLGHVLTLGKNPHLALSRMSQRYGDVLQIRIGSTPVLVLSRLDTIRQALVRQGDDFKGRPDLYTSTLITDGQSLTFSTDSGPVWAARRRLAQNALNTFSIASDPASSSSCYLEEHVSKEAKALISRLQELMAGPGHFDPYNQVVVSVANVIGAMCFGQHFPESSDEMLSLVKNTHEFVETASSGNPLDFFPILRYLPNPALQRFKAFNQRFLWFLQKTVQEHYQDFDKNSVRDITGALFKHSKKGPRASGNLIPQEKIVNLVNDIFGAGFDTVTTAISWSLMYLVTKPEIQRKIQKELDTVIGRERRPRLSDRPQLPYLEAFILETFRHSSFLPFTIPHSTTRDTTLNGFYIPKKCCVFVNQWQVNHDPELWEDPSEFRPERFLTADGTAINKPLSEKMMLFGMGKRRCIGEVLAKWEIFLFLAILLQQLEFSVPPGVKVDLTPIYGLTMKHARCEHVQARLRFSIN

[6] = Protein binding in human plasma at pH 7.4 after 4 hrs; assay type: ADME, cell-free; conditions: read-out: PPB (converted)
[7] = Protein binding in mouse plasma at pH 7.4 after 4 hrs; assay type: ADME, cell-free; conditions: read-out: PPB (converted)
[8] = Kinetic solubility in phosphate-buffered saline at pH 7.4 after 16 to 24 hrs by UV spectrophotometry
[9] = system: Trypanosoma brucei brucei; assay: Antiparasitic activity against Trypanosoma brucei brucei LAB 110 EATRO infected in mouse assessed as mean survival days at 2 mg/kg, ip qd for 4 days administered on 1st day of infection and measured through day 40 post infection; assay type: functional; conditions: route intraperitoneal
Procedure, shortened: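 Mice in groups of five, infected i.p. on day 0 with 2.5 × 10^5 T. b. brucei LAB 110 EATRO parasites; i.p. dosing began day 1. Parasitemia checked twice weekly by microscopy of at least 20 fields of wet blood smears through day 40, with animals considered cured only when clear through day 40.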

[10] = system: Trypanosoma brucei brucei; assay: Antiparasitic activity against Trypanosoma brucei brucei LAB 110 EATRO infected in mouse assessed as parasitemia cure incidence at 2 mg/kg, ip qd for 4 days administered on 1st day of infection and measured through day 40 post infection; assay type: functional, organism-based; design: dose 2 mg/kg
[11] = AUC in mouse blood at 50 mg/kg, ip administered as single dose; assay type: ADME, organism-based; design: dose 50 mg/kg, route intraperitoneal
[12] = AUC in mouse brain at 50 mg/kg, ip administered as single dose; assay type: ADME, organism-based; design: dose 50 mg/kg, route intraperitoneal
[13] = Half life in mouse at 50 mg/kg, ip administered as single dose; assay type: ADME, organism-based; design: dose 50 mg/kg, route intraperitoneal; conditions: in vivo
[14] = Cmax in mouse blood at 50 mg/kg, ip administered as single dose; assay type: ADME, organism-based; design: dose 50 mg/kg, route intraperitoneal
[15] = Cmax in mouse brain at 50 mg/kg, ip administered as single dose; assay type: ADME, organism-based; design: dose 50 mg/kg, route intraperitoneal
in vivo = conditions: mouse, brain, ip, 50 mg/kg

Row | pIC50 [1] | CLint scaled [2] [mL/min/kg] | CLint scaled [3] [mL/min/kg] | CLint scaled [4] [mL/min/kg] | CLint scaled [5] [mL/min/kg] | pIC50 (CYP3A4) | pIC50 (CYP2D6) | pIC50 (CYP2C9) | pIC50 (CYP2C19) | pIC50 (CYP1A2) | fraction unbound at 4 h [6] | fraction unbound at 4 h [7] | solubility kinetic [8] [µg/mL] | Compound | also measured
1 | 6.50 | < 11 | < 4.2 | < 11 | < 4.2 | < 5.30 | < 5.30 | < 5.30 | < 5.30 | < 5.30 | 0.678 | 0.628 | > 47 | CN(C/C=C\CN)C[C@H]1O[C@@H](n2cnc3c(N)ncnc32)[C@@H](F)[C@@H]1O | 
2 |  |  |  |  |  |  |  |  |  |  |  |  |  | N=C(N)c1ccc(OCCCCCOc2ccc(C(=N)N)cc2)cc1 [PENTAMIDINE] | Survival [9]: >40 days; Activity [10]: Active
3 | 6.59 | < 11 | < 4.2 | < 11 | < 4.2 | < 5.30 | < 5.30 | < 5.30 | < 5.30 | < 5.30 | 0.61 | 0.578 | > 51 | CN(C/C=C\CN)C[C@H]1O[C@@H](n2cnc3c(N)nc(Cl)nc32)[C@H](O)[C@@H]1O | AUC [11]: 22100 ng·h/mL; AUC [12]: 400 ng·h/mL; half-life [13]: 1.66 h; Cmax [14]: 39000 ng/mL; Cmax [15]: 110 ng/mL; Kp (in vivo): 1.79
